The EternaBench riboswitch data

Tested on: MS2 coat protein
Assay: apparent Kd, MS2 coat protein; higher = weaker binding; RNA-MaP array; FMN 200 µM where present
Outline: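 SNAP-549-labelled MS2 coat protein, doubled from 0.7 or 1.5 nM to 3 µM, was titrated over designs transcribed by stalled E. coli RNA polymerase on Illumina sequencing-chip clusters. Titrations were run without and then with constant ligand in 100 mM Tris-HCl pH 7.5, 80 mM KCl, 4 mM MgCl2, BSA, DTT, yeast tRNA and Tween-20. The apparent Kd is the median of filtered per-cluster fits to green signal normalised to red-channel RNA signal and control-cluster median Fmax.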

[1] = designed as: OFF switch for flavin mononucleotide, no ligand
[2] = ligand present: flavin mononucleotide, designed as: OFF switch for flavin mononucleotide
[3] = designed as: ON switch for flavin mononucleotide, no ligand
[4] = ligand present: flavin mononucleotide, designed as: ON switch for flavin mononucleotide

Q: How did the “apparent Kd” value [1] turn out when “CCUCGACAUGAGGAUCACCCAUGUCAGGAUAUUGUGUCUCGGGUUUUUUACCGAUAGGCAAGAAGGGAUGUGUG” was run?
A: The value was 23.4 nM.

Q: What about the “apparent Kd” value [2] of the same sequence?
A: Its value is 31 nM.

Q: What does the source list for “UCAUAAGAACAAGGAUAUCAAUAAAAUAUAAAUGCUACAUGAGGAUCACCCAUGUUUUAGCAUGGUGAGAAGGUGUAUUUACGG”?
A: apparent Kd [3]: 67.8 nM; apparent Kd [4]: 42.5 nM

Q: With “GAUAGACAUGAGGAUCACCCAUGUGAGGAUAUGCGUACGUUGUCAGUAGGCGACGUGCGCAGAAGGCGCAAGUU” as the sequence, how does the “apparent Kd” value [1] read?
A: The value was 77.1 nM.

Q: What about the “apparent Kd” value [2] of the same sequence?
A: The value was 46.5 nM.

Q: With “GUCAUUGACAAGAAGGCAAACAUGAGGAUCACCCAUGUUCUGCAUGUAUAUUGAGGAUAUUGCCAAUGCAUGAGGAUCACCCAG” as the sequence, how does the “apparent Kd” value [1] read?
A: The value was 11.7 nM.

Q: What about the “apparent Kd” value [2] of the same sequence?
A: The value was 20.2 nM.

Q: How did the “apparent Kd” value [1] turn out when “AUCUAAGAAUUAAUUGUGACAGUGAGAAGGCUAUAGUUUGUGACCGACAUGAGGAUCACCCAUGUAGAGGAUAUCACUAGCUAC” was run?
A: Its value is 39.9 nM.

Q: What about the “apparent Kd” value [2] of the same sequence?
A: The value was 253 nM.

Q: For “UGAUCUAUGUAGAAGGCCCAUAUCUAUAUUUAGGGAGGAUAUACAUGAGGAUCACCCAUGUAUAGAGCUGGUGGACUGGUCAGC”, which “apparent Kd” value [1] is on record?
A: The value was 30.7 nM.

Q: And the “apparent Kd” value [2]?
A: The value was 88.6 nM.

Q: For “AAGGAUAGAGGAUAUACAUAGAUACAGAUUCAUGUGGAACUACAUGAGGAUCACCCAUGUAGAAGGCUAUCCUA”, which “apparent Kd” value [1] is on record?
A: Its value is 40.1 nM.

Q: And the “apparent Kd” value [2]?
A: The value was 262 nM.

Q: Which results are given for “GUUAUGCGAGGAUAUACAUGAGGAUCACCCAUGUAAUCUGGUGGCGUGAAAAUAAAGUGUAGAAGGCGCUGACC”?
A: apparent Kd [1]: 17.6 nM; apparent Kd [2]: 31.9 nM

Q: Which results are given for “UGUUUAUAUGAAGGAUAUACUUAACAUGAGGAUCACCCAUGUGGUGUUGUGAGUGAGUGAGUUUAGUAGAAGGUCAAUUAUUUU”?
A: apparent Kd [1]: 286 nM; apparent Kd [2]: 643 nM

Q: With “AGUGUCAUCGAGAAGGCCUUAACAUGAGGAUCACCCAUGUUGUAACAUGGGAGGAUAUCGAUGAUACAGCUACGUUUCGUAGCA” as the sequence, how does the “apparent Kd” value [3] read?
A: The value was 412 nM.

Q: What about the “apparent Kd” value [4] of the same sequence?
A: Its value is 25.5 nM.

Q: For “AAUUAUUUACAGAAGGAGUAAGAUUUUGUAUUACUAGGAUAUGUUAACAUGAGGAUCACCCAUGUGUUUGUAGGUUUUUUAUGU”, which “apparent Kd” value [1] is on record?
A: Its value is 12.2 nM.

Q: And the “apparent Kd” value [2]?
A: The value was 8.54 nM.

Q: Which results are given for “UGCCUUUGAGGAUAUACAUUGAAUUUGAUUCAUGUAAAACUACAUGAGGAUCACCCAUGUAGAAGGCAAGGGCU”?
A: apparent Kd [1]: 18.7 nM; apparent Kd [2]: 27.7 nM

Q: With “GGUGCGUAUGUGAGGAUAUGCUGGUCCUUGGAUCGGCAGAAGGUACAUGAGGAUCACCCAUGUGGUGUCGUUCU” as the sequence, how does the “apparent Kd” value [1] read?
A: The value was 382 nM.

Q: And the “apparent Kd” value [2]?
A: Its value is 251 nM.

Q: What does the source list for “UAAUAAUAAUAAUAGCAGUUACAUGAGGAUCACCCAUGUAUAUAGGAUAUCGUCAGGAAUACUGACGAGAAGGAUAUACUCUGC”?
A: apparent Kd [1]: 21.9 nM; apparent Kd [2]: 26.2 nM

Q: Which “apparent Kd” value [1] does the source give for “AAAUUUAACGAAGGAUAUGCUAACAUGAGGAUCACCCAUGUGUGCUUUGUGUUGCUGAAAUUGGAGCAGAAGGUCGUAUACAUA” here?
A: The value was 95.4 nM.

Q: What about the “apparent Kd” value [2] of the same sequence?
A: Its value is 145 nM.

Q: How did the “apparent Kd” value [3] turn out when “CGCUACGUUUCGUAGCAGUGUCAUCGAGAAGGCCCUGACAUGAGGAUCACCCAUGUAAAAGUUCAGGAGGAUAUCGAUGAUACA” was run?
A: Its value is 4.83 nM.

Q: And the “apparent Kd” value [4]?
A: Its value is 4.95 nM.

Q: How did the “apparent Kd” value [1] turn out when “ACUAGAUGAGGAUAUGCAUAUUUUCGUGUUCUUCUAGGUUAACAUGAGGAUCACCCAUGUAGAAGGCGUCUAUC” was run?
A: The value was 22.2 nM.

Q: And the “apparent Kd” value [2]?
A: The value was 39.7 nM.

Q: “GUAGCUAUCGGAGGAUAUCCUCAGCGGAAACGCACAUGAGGAUCACCCAUGUAAAUAAAUAAUUAAGAGAAGGCCGAUAGCUAC” was tested. Which “apparent Kd” value [3] did it give?
A: The value was 706 nM.

Q: What about the “apparent Kd” value [4] of the same sequence?
A: The value was 55 nM.

Q: “AAUAACAGAGGAUAUACAAAAAUAAAAGGAAACAAAAGAAAACAUGAGGAUCACCCAUGUAGAAGGCUGAAUAA” was tested. Which “apparent Kd” value [1] did it give?
A: Its value is 21.1 nM.

Q: What about the “apparent Kd” value [2] of the same sequence?
A: The value was 18.9 nM.

Q: How did the “apparent Kd” value [1] turn out when “CCGACGAAAGUCGAACGAUGUAGCAGAAGGACAUGAGGAUCACCCAUGUCAGCUGUAACAGCCAUGUAGGAUAUGCUACAUCGC” was run?
A: The value was 4.16 nM.

Q: What about the “apparent Kd” value [2] of the same sequence?
A: The value was 5.51 nM.

Q: For “CAGUACUGAGGAUAUACAUGAGGAUCACCCAUGUGCCUAAGCUAGGAUACUAGCAUUAGUAGAAGGCAGUACUG”, which “apparent Kd” value [1] is on record?
A: The value was 12.8 nM.

Q: What about the “apparent Kd” value [2] of the same sequence?
A: The value was 24.8 nM.

Q: What does the source list for “GAGCUGUGAGGAUAUACAUGAGGAUCACCCAUGUUAAGGAAGUCGGGAUUAAUUUAGUGUAGAAGGCACUUAUU”?
A: apparent Kd [1]: 39.9 nM; apparent Kd [2]: 41.6 nM

Q: For “UGUCGGAGCAGAGGAUAUUACAUGAGGAUCACCCAUGUAUGAACCAAUAGCUGGAAACAGCAAUGUAAGAAGGCUGCUCAGACA”, which “apparent Kd” value [1] is on record?
A: The value was 11.9 nM.

Q: And the “apparent Kd” value [2]?
A: Its value is 137 nM.

Q: How did the “apparent Kd” value [1] turn out when “GAGAAGUCAGGAUAUGCAUGGCGGGACUUGCGUCGUGGCGUGCAGAAGGGACAUGAGGAUCACCCAUGUGGAGC” was run?
A: The value was 114 nM.

Q: And the “apparent Kd” value [2]?
A: The value was 161 nM.

Q: Which results are given for “CUAAGGGAUUGCUCGAAGACAUGAGGAUCACCCAUGUAGGCGAGAAGGGCGGCGACUUUAGCGCUGCAGGAUAUCGACUGCAGU”?
A: apparent Kd [1]: 9 nM; apparent Kd [2]: 10.1 nM

Q: For “GCGUACAUAUCAGGAUAUCAUUGUAUUGUUUAACUCAGUGUAUACAUGAGGAUCACCCAUGUUCUUGAGAAGGGAUUACUACGC”, which “apparent Kd” value [1] is on record?
A: Its value is 14.1 nM.

Q: And the “apparent Kd” value [2]?
A: Its value is 15.4 nM.

Q: For “AGUCCACAUGAGGAUCACCCAUGUCAGGAUAUCUGCUGGAAGAGGGCAGAAAGCCAGGAGAGAAGGGACCUGGG”, which “apparent Kd” value [1] is on record?
A: Its value is 37.9 nM.

Q: And the “apparent Kd” value [2]?
A: Its value is 74.5 nM.

Q: Which results are given for “UUUUCCAGAGGAUAUGCGAAUAAAUAAAACUUUUUUUUUUAACAUGAGGAUCACCCAUGUAGAAGGCUGAUUUU”?
A: apparent Kd [1]: 47.9 nM; apparent Kd [2]: 48.5 nM

Q: What does the source list for “GGGUGGCGUAUAGGAUAUAUGGUACAUGAGGAUCACCCAUGUACAUAUGAUGUUCAUGUUUGUGUAUAGAAGGAUACGUCGCUA”?
A: apparent Kd [3]: 9.79 nM; apparent Kd [4]: 9.81 nM

Q: With “AUAUAUAUAAGGAAGGAUAUCUUAGAAAAAACAUGAGGAUCACCCAUGUAAAUAAAGAAUAAAUGGGAGAAGGUCCAUAUAUAUA” as the sequence, how does the “apparent Kd” value [3] read?
A: The value was 30.1 nM.

Q: What about the “apparent Kd” value [4] of the same sequence?
A: The value was 16.3 nM.

Q: For “UAUAUAUAGUAAGGAUAUAUAUUUUUUUUAUAAAUAGAAGGUACAGACAUGAGGAUCACCCAUGUUAUAAUAUGGACAUGUGGA”, which “apparent Kd” value [1] is on record?
A: Its value is 101 nM.

Q: What about the “apparent Kd” value [2] of the same sequence?
A: Its value is 101 nM.

Q: Which “apparent Kd” value [1] does the source give for “UAACAGCAAGGAUAUACGGGCUGUGCUUUUCAUUUCUUACAACAUGAGGAUCACCCAUGUAGAAGGUGCAACAU” here?
A: Its value is 32.5 nM.

Q: And the “apparent Kd” value [2]?
A: Its value is 76.9 nM.

Q: Which results are given for “UAGAAUCGAGGAUAUACAUGAGGAUCACCCAUGUGUGGCCAUACGGUGUGGUCGUCAGGUAGAAGGCGAUUAUA”?
A: apparent Kd [1]: 34.4 nM; apparent Kd [2]: 14.6 nM

Q: Which results are given for “CGUACACAUGAGGAUCACCCAUGUCAGAGGCGGUCAGGAUAUGGGCGGCAUCCGCUAUAGCCAGAAGGGACUGAUG”?
A: apparent Kd [3]: 173 nM; apparent Kd [4]: 73.6 nM

Q: With “UCAUUUCAGUUAGGAUAUUAAAACAUGACGAUACAUGAGGAUCACCCAUGUUAAGAAGGAACUAAUACAUAUAAUGCAAUGUUC” as the sequence, how does the “apparent Kd” value [1] read?
A: Its value is 15.9 nM.

Q: What about the “apparent Kd” value [2] of the same sequence?
A: The value was 13.2 nM.

Q: What does the source list for “ACAUGGAAUACAGGAUAUGUAAGUUUUAAGUAGAUUGGUUAUUACUUUACUACAGAAGGGUAAUACAUGAGGAUCACCCAUGUA”?
A: apparent Kd [3]: 16.9 nM; apparent Kd [4]: 12.2 nM

Q: Which results are given for “GGACGUCACAUUAACAUGAGGAUCACCCAUGUCAAAAGACAUGAGGAUAUGGAUCCUAAUUGGAUCCAGAAGGCAUGGACGUCC”?
A: apparent Kd [3]: 664 nM; apparent Kd [4]: 33.4 nM

Q: Which “apparent Kd” value [1] does the source give for “AGUCGGAGCAGAGGAUAUUACAUGAGGAUCACCCAUGUAAUAAAUGGAAGCUGGAAACAGCAAUGUAAGAAGGCUGCUCCGACA” here?
A: Its value is 16.4 nM.

Q: And the “apparent Kd” value [2]?
A: The value was 47.9 nM.

Q: Which results are given for “AGAAAACAUGAGGAUCACCCAUGUCAGGAUAUCCUGCGGCGAUACAAGCCACGUUGUCGGAGAAGGGACAGGGA”?
A: apparent Kd [1]: 58 nM; apparent Kd [2]: 89.7 nM

Q: Which results are given for “GGAUCGAAAGUGAGGAUAUACCACUGGAUACAGUGGUAGAAGGCACAUGAGGAUCACCCAUGUCCUUACGAUCC”?
A: apparent Kd [1]: 20.8 nM; apparent Kd [2]: 117 nM

Q: Which results are given for “UUACCUCAUGAGAAGGACAUGAGGAUCACCCAUGUAGGAUAUCGUGGAAGACAGGUAUUGAAUCUUCGGAUUCAAUACCUGUCU”?
A: apparent Kd [3]: 331 nM; apparent Kd [4]: 17.1 nM

Q: With “CCGUCGCUUAGCGCUCCUCAUACAUGAGGAUCACCCAUGUACAGAAGGCGGAGGGCCAGGCCCACCGAGGAUAUGUAAGUGUGA” as the sequence, how does the “apparent Kd” value [1] read?
A: The value was 73 nM.

Q: And the “apparent Kd” value [2]?
A: Its value is 73.2 nM.
